In ChEMBL document CHEMBL2331480, “Novel naphthoquinone derivatives: synthesis and activity against human African trypanosomiasis” (Bioorg Med Chem Lett, 2013):

Experiments:
L6 = assay: Cytotoxicity against rat L6 cells after 72 hrs by SRB assay; format: cell-based; settings: L6, 72 h
Summary of the method: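 L-6 rat skeletal myoblasts seeded at 2 × 10^3 cells/100 µL in DMEM with 10% heat-inactivated FBS onto threefold serially diluted compounds, with solvent blanks; 72 h at 37 °C, 5% CO2. Cells fixed with TCA (10% final, 4 °C, 1 h), stained 45 min with 0.4% SRB in 1% acetic acid, dye solubilized in 10 mM Tris base pH 10.5.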

[1] = system: Trypanosoma brucei rhodesiense; assay: Antitrypanosomal activity against Trypanosoma brucei rhodesiense after 48 hrs by CellTiter-Glo assay; format: functional, organism-based
Summary of the method: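 T. b. rhodesiense bloodstream forms isolated from infected blood (citrate-glucose anticoagulant, diluted in HMI-9, low-speed spin), grown at 37 °C, 5% CO2 in HMI-9 with 10% heat-inactivated FBS and 10% Serum Plus. Compounds in DMSO pin-transferred onto diluted culture; 48 h at 37 °C; CellTiter-Glo read […] as percent of control; IC50 calculated.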

| IC50 [1] | Structure (SMILES) | IC50 (L6) |
| --- | --- | --- |
| 20 µM | Cc1ccc(NC2=C(Cl)C(=O)c3ccccc3C2=O)cc1 | > 450 µM |
| 0.17 µM | O=C1C(Cl)=C(Nc2ccccc2)C(=O)c2ccccc21 | 417 µM |
| 18 µM | Cc1ccccc1NC1=C(Cl)C(=O)c2ccccc2C1=O | > 450 µM |
| 10 µM | Cc1cccc(NC2=C(Cl)C(=O)c3cccc([N+](=O)[O-])c3C2=O)c1 | 214 µM |
| 11 µM | Cc1cccc(NC2=C(Cl)C(=O)c3c(cccc3[N+](=O)[O-])C2=O)c1 | 223 µM |
| 0.45 µM | O=C1C(Nc2ccccc2C(F)(F)F)=C(Nc2ccccc2C(F)(F)F)C(=O)c2ccccc21 | 292 µM |
| 0.15 µM | O=C1C(Cl)=C(Nc2ccccc2C(F)(F)F)C(=O)c2ccccc21 | 307 µM |
| 0.09 µM | O=C1C(Nc2ccccc2C(F)(F)F)=C(Nc2ccccc2C(F)(F)F)C(=O)c2c1cccc2[N+](=O)[O-] | 88 µM |
| 0.07 µM | O=C1C(Cl)=C(Nc2ccccc2C(F)(F)F)C(=O)c2c1cccc2[N+](=O)[O-] | 75 µM |
| 0.05 µM | O=C1C(Nc2ccccc2C(F)(F)F)=C(Cl)C(=O)c2c1cccc2[N+](=O)[O-] | 95 µM |
| 2 µM | O=C1C(Nc2ccc(C(F)(F)F)cc2)=C(Nc2ccc(C(F)(F)F)cc2)C(=O)c2ccccc21 | 276 µM |
| 0.8 µM | O=C1C(Cl)=C(Nc2ccc(C(F)(F)F)cc2)C(=O)c2ccccc21 | 292 µM |
| 4 µM | O=C1C(Nc2ccc(C(F)(F)F)cc2)=C(Nc2ccc(C(F)(F)F)cc2)C(=O)c2c1cccc2[N+](=O)[O-] | 97 µM |
| 2 µM | O=C1C(Cl)=C(Nc2ccc(C(F)(F)F)cc2)C(=O)c2c1cccc2[N+](=O)[O-] | 121 µM |
| 0.8 µM | O=C1C(Nc2ccc(C(F)(F)F)cc2)=C(Cl)C(=O)c2c1cccc2[N+](=O)[O-] | 115 µM |
| 0.67 µM | O=C1C(Nc2ccccc2)=C(Nc2ccccc2)C(=O)c2ccccc21 | 378 µM |
| 20 µM | Cc1ccccc1NC1=C(Nc2ccccc2C)C(=O)c2ccccc2C1=O | > 450 µM |
| 24 µM | Cc1ccc(NC2=C(Nc3ccc(C)cc3)C(=O)c3ccccc3C2=O)cc1 | > 450 µM |
| 21 µM | Cc1cccc(NC2=C(Nc3cccc(C)c3)C(=O)c3ccccc3C2=O)c1 | > 450 µM |
| 18 µM | Cc1cccc(NC2=C(Cl)C(=O)c3ccccc3C2=O)c1 | > 450 µM |
| 7 µM | Cc1ccccc1NC1=C(Nc2ccccc2C)C(=O)c2c(cccc2[N+](=O)[O-])C1=O | 186 µM |
| 4 µM | Cc1ccccc1NC1=C(Cl)C(=O)c2cccc([N+](=O)[O-])c2C1=O | 195 µM |
| 3 µM | Cc1ccccc1NC1=C(Cl)C(=O)c2c(cccc2[N+](=O)[O-])C1=O | 210 µM |
| 12 µM | Cc1ccc(NC2=C(Nc3ccc(C)cc3)C(=O)c3c(cccc3[N+](=O)[O-])C2=O)cc1 | 172 µM |
| 8 µM | Cc1ccc(NC2=C(Cl)C(=O)c3cccc([N+](=O)[O-])c3C2=O)cc1 | 186 µM |
| 6 µM | Cc1ccc(NC2=C(Cl)C(=O)c3c(cccc3[N+](=O)[O-])C2=O)cc1 | 169 µM |
| 15 µM | Cc1cccc(NC2=C(Nc3cccc(C)c3)C(=O)c3c(cccc3[N+](=O)[O-])C2=O)c1 | 195 µM |
